ChEMBL document CHEMBL4732155 (Eur J Med Chem, 2021)
Calls of active or inactive are those of the source. No cut-off for these calls is given here. Where a SMILES comes first, the peptide text is derived from it. [ ]: non-standard residue; d: D form. The star is where a group is joined. Cbz = O=C(OCc1ccccc1)*

Assays:
[1] = Inhibition of proteasomal turnover of p97-independent ODD-luciferase reporter substrate in human HeLa cells incubated for 120 mins by luciferase reporter gene assay; format: functional, cell-based; conditions: 2 h
How it was run: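 HeLa cells co-expressing UbG76V-GFP and ODD-Luc were seeded at 5000/well in clear DMEM with 2.5% FBS. They were pretreated with 4 μM MG132 for 60 min at 37 °C, washed with PBS, then given cycloheximide plus compound for 120 min at 37 °C and washed. GFP was read by high-content confocal imaging, then luminescence after 10 min with D-luciferin at r.t. IC50 was fitted from quadruplicates.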

[2] = biological target: T1, Transitional endoplasmic reticulum ATPase (Homo sapiens, UniProt P55072); assay: Inhibition of His6-tagged p97 (unknown origin) expressed in Escherichia coli BL21 (DE3) assessed as reduction in ATPase activity measured after 60 mins by biomol green reagent based assay
How it was run: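 His6-p97 expressed in E. coli BL21(DE3), purified by Ni-NTA and gel filtration (500–600 kDa fractions, ≥95% pure). Phosphate read by Biomol Green at 635 nm. Eight-dose titrations; IC50 from six replicates. Thiol tests added DTT or cysteine during preincubation.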
Target sequence in this assay (P55072 whole entry): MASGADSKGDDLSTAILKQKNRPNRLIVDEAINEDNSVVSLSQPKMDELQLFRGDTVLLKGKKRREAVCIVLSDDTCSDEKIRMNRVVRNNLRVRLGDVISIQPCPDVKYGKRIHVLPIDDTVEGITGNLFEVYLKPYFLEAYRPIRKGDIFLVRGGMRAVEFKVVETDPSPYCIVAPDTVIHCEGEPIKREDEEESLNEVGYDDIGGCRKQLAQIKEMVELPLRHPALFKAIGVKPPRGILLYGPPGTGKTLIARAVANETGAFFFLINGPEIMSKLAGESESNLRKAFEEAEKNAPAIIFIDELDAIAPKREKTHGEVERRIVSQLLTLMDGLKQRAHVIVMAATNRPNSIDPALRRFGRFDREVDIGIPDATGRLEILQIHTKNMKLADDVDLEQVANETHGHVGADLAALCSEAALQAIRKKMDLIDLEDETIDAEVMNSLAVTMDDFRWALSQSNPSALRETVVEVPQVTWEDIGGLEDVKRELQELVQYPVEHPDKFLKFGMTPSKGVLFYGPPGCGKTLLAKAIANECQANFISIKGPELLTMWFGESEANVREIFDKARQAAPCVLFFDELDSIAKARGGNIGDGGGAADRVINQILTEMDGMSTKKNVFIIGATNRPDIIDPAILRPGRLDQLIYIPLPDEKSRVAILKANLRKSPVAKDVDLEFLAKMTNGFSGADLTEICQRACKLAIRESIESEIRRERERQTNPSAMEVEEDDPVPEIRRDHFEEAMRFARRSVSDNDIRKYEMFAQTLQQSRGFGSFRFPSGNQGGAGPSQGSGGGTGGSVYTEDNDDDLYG

[3] = biological target: T1, Transitional endoplasmic reticulum ATPase; assay: Inhibition of p97 in human HeLa cells assessed as reduction in proteasomal turnover of p97-dependent reporter substrate UbG76V-GFP incubated for 120 mins by GFP fluorescence imaging
Target sequence in this assay (P55072 whole entry): as above

[4] = Inhibition of yeast Cdc48 T532C mutant assessed as reduction in ATPase activity measured after 60 mins by biomol green reagent based assay; set-up: species or system Saccharomyces cerevisiae
How it was run: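 Yeast Cdc48 ATPase activity with 200 μM ATP in Tris pH 7.4 buffer containing MgCl2, EDTA, TCEP and Triton X-100, 60 min at room temperature. Biomol Green read at 635 nm. Eight-dose titration; IC50 from six replicates.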

[5] = Selectivity ratio of IC50 for antiproliferative activity against NMS-873-resistant human HCT-116 cells to IC50 for antiproliferative activity against human HCT-116 cells; format: functional
[6] = biological target: T1, Transitional endoplasmic reticulum ATPase; assay: Irreversible inhibition of p97 in human HeLa cells assessed as reduction in p97-dependent reporter substrate UbG76V-GFP degradation preincubated followed by washout and measured after 17 hrs by luciferase reporter gene assay; format: cell-based; conditions: in the assay text read “GFP fluorescence assay” for “luciferase reporter gene assay”
How it was run: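 HeLa cells expressing UbG76V-GFP/ODD-Luc, 5000 cells/well in DMEM with 2.5% FBS. Pretreated with 4 μM MG132 for 60 min at 37 °C, PBS-washed, then given cycloheximide plus compound for 120 min. After washout, GFP decay followed in cycloheximide for an additional 17 h. GFP read by high-content imaging; luciferase read with D-luciferin; quadruplicates.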
Target sequence in this assay (P55072 2-806 limits assumed): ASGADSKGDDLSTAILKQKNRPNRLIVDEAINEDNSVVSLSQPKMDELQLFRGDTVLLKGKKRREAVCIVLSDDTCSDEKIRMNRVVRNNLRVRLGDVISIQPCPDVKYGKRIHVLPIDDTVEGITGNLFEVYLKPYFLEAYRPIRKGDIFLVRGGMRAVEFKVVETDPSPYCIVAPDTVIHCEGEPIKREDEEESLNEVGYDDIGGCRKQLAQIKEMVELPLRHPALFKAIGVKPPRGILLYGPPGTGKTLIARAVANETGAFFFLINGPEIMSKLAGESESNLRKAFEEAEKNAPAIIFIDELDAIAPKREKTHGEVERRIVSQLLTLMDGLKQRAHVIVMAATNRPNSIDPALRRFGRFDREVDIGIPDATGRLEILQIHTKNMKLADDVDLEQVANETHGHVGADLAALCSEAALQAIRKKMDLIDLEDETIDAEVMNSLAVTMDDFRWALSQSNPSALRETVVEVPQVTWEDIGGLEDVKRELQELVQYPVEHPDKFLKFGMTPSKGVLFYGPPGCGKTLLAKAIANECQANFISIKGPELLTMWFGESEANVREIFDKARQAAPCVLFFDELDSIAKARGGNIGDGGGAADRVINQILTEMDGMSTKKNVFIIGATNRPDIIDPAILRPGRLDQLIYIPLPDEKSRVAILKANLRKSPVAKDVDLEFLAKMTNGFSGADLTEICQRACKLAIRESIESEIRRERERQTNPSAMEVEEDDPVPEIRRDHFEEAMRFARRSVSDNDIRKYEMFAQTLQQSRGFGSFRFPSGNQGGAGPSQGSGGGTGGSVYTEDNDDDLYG

| Structure (SMILES) | IC50 [1] [µM] | IC50 [2] [µM] | IC50 [3] [µM] | IC50 [4] [µM] | Selectivity ratio [5] | inhibition [6] |
| --- | --- | --- | --- | --- | --- | --- |
| Cc1ccc(C(=O)C#Cc2ccccc2)cc1 | 5.2 | 0.2 | 3.4 |  |  |  |
| C=CC(=O)Nc1ncnc2c1c(-c1ccc(-c3ccccc3)cc1)nn2C(C)(C)C | > 30 | 2.8 | 2.1 |  |  |  |
| CC(C)(C)n1nc(-c2ccc(-c3ccccc3)cc2)c2c(N)ncnc21 | > 30 | > 50 | > 30 |  |  |  |
| CC(C)(C)n1nc(-c2ccccc2)c2c(N)ncnc21 | > 30 | > 100 | > 30 | > 100 |  |  |
| CC1(C)C(N(O)C(=O)Nc2ccc(Cl)cc2)N(c2ccc(Cl)cc2)C(=O)N1CC(=O)N/N=C/C=C/c1ccc([N+](=O)[O-])o1 (stereo not given) |  | > 30 | 3.7 |  |  |  |
| CNc1ncnc2c1c(-c1ccc3ccccc3c1)nn2C(C)(C)C | > 30 | > 50 | > 30 |  |  |  |
| COc1cc(/C=C/[N+](=O)[O-])ccc1OC(C)=O | 2.3 | 3.6 | 5.7 |  |  |  |
| CCC(=O)Oc1ccc(/C=C/[N+](=O)[O-])cc1OC | 1.6 | 3.4 | 4.3 |  |  |  |
| COc1cc(/C=C/[N+](=O)[O-])ccc1O | 5 | 13 | 6.8 |  |  |  |
| COc1ccc(/C=C/[N+](=O)[O-])cc1OC | 1.8 | 3.1 | 1.9 |  |  |  |
| O=C(O)/C=C/c1ccc2c(c1)OCO2 | > 30 | > 30 | > 30 |  |  |  |
| O=[N+]([O-])/C=C/c1ccc(F)c(Br)c1 | 2 | 1.7 | 1.8 |  |  |  |
| C=CC(=O)N(C(=O)C=C)c1ncnc2c1c(-c1ccc3ccccc3c1)nn2C(C)(C)C | > 30 | 1.3 | 2.5 | 22 |  |  |
| O=[N+]([O-])/C=C/c1c(F)c(F)c(F)c(F)c1F | 2.1 | 2.4 | 2.7 |  |  |  |
| O=[N+]([O-])/C=C/c1cccc([N+](=O)[O-])c1 | 4 | 1.2 | 1.7 |  |  |  |
| Cc1cc(OCc2nnc(SC3CCCC3)n2-c2cccnc2)ccc1-c1ccc(S(C)(=O)=O)cc1 |  |  |  |  | 4.5 |  |
| CC(C)C[C@@H](C=O)NC(=O)[C@@H](CC(C)C)NC(=O)[C@H](CC(C)C)NC(=O)OCc1ccccc1 (Cbz-Leu-[dL]-Leu-aldehyde) |  |  |  |  |  | inactive |
| C=CC(=O)N(C(=O)C=C)c1ncnc2c1c(-c1ccc(-c3ccccc3)cc1)nn2C(C)(C)C | > 30 | 0.9 | 6.1 |  |  |  |
| C=CC(=O)Nc1ncnc2c1c(-c1ccc3ccccc3c1)nn2C(C)(C)C | > 30 | 3 | 2 | 24 |  |  |
| O=[N+]([O-])/C=C/c1cccnc1 | 3 | 0.7 | 2.9 |  |  |  |
| Cc1ccc(-c2c(C(=O)CF)n(CCCO)c3ncnc(N)c23)cc1 | 39 | > 30 | 47 |  |  |  |
| O=[N+]([O-])/C=C/c1ccc2c(c1)OCO2 | 3.9 | 1.7 | 1.6 |  |  |  |
| CC(C)(C)n1nc(-c2ccc3ccccc3c2)c2c(N)ncnc21 | > 30 | > 100 | > 30 | > 100 |  |  |
| C=CC(=O)Nc1ccc2ncnc(Nc3ccc(-c4ccccc4)cc3)c2c1 | 11 | 10 | 18 |  |  |  |
| CC(C)(C)n1nc(-c2ccccc2)c2c(NC(=O)CCl)ncnc21 | > 30 | 4.5 | 31 | 35 |  |  |
| COc1cc(/C=C/[N+](=O)[O-])ccc1OC(=O)c1ccccc1 | 10 | 2 | 5.7 |  |  |  |
| C=CC(=O)N(C(=O)C=C)c1ncnc2c1c(-c1ccccc1)nn2C(C)(C)C | > 30 | 1.1 | 5.4 | 26 |  |  |
| Cc1ccc(-c2c(C(=O)CCl)n(CCCO)c3ncnc(N)c23)cc1 | 4 | 3.9 | 5.8 |  |  |  |
